Legend:
[1] = tested on: HT-29; assay: Antiproliferative activity against human HT-29 cells after 2 days by MTT assay; type: functional, cell-based; conditions: HT-29, 48 h
Procedure, shortened: (§1)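 Cells (5×10^3 per well) in DMEM with 10% FBS, glucose, glutamine and antibiotics were exposed to serial dilutions (stocks in DMSO) for 2 days at 37 °C, 5% CO2. MTT was added for 3 h, formazan was dissolved in DMSO and absorbance read at 490 nm. Viability was taken as % of untreated cells. IC50 was read graphically from three independent experiments.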

[2] = tested on: MCF7; assay: Antiproliferative activity against human MCF7 cells after 2 days by MTT assay; type: functional, cell-based; conditions: MCF7, 48 h; procedure, shortened: as §1
[3] = tested on: HeLa; assay: Antiproliferative activity against human HeLa cells after 2 days by MTT assay; type: functional, cell-based; conditions: 48 h; procedure, shortened: as §1
[4] = tested on: HEK293; assay: Antiproliferative activity against human HEK293 cells after 2 days by MTT assay; type: cell-based; conditions: HEK293, 48 h; procedure, shortened: as §1
[5] = tested on: HT-29; assay: Induction of apoptosis in human HT-29 cells assessed as viable cells at 0.5 nM after 48 hrs by Annexin V-FITC staining-based flow cytometric analysis (reference value: 82 +/- 1%); type: functional; conditions: HT-29, 48 h, read-out: Activity
[6] = tested on: HT-29; assay: Induction of apoptosis in human HT-29 cells assessed as apoptotic cells at 0.5 nM after 48 hrs by Annexin V-FITC staining-based flow cytometric analysis (reference value: 13 +/- 3%); type: functional
[7] = tested on: HT-29; assay: Induction of apoptosis in human HT-29 cells assessed as necrotic cells at 0.5 nM after 48 hrs by Annexin V-FITC staining-based flow cytometric analysis (reference value: 2 +/- 6%); type: functional
[8] = tested on: HT-29; assay: Effect on c-MYC gene expression in human HT-29 cells assessed as c-MYC level at 0.5 nM after 48 hrs by RT-qPCR analysis; type: functional
Procedure, shortened: (§2)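 HT-29 cells at 70–80% confluence were seeded at 1.5×10^5 per well and left 24 h, then treated 48 h, with DMSO as control. Total RNA was extracted and VEGF-A, c-Myc and hTERT were quantified by TaqMan qPCR, normalized to β-actin and to living cell number. Results are % expression versus control, at least three measurements.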

[9] = tested on: HT-29; assay: Effect on hTERT gene expression in human HT-29 cells assessed as hTERT level at 0.5 nM after 48 hrs by RT-qPCR analysis; type: functional; procedure, shortened: as §2
[10] = tested on: HT-29; assay: Effect on VEGF gene expression in human HT-29 cells assessed as VEGF level at 0.5 nM after 48 hrs by RT-qPCR analysis; type: functional; procedure, shortened: as §2
[11] = tested on: HT-29; assay: Effect on c-MYC protein expression in human HT-29 cells assessed as c-MYC level at 0.5 nM after 48 hrs by ELISA; type: functional
Procedure, shortened: (§3)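 HT-29 cells (1.5×10^5 per well, 24 h pre-culture) were treated 48 h and washed in PBS. They were lysed in Tris pH 7.4 buffer with detergents, phosphatase inhibitors, PMSF and protease inhibitors. Lysates were adjusted to 200 µg/mL protein (Bradford) and total c-Myc or VEGFR-2 was measured by sandwich ELISA kit. Values are % of DMSO control, ≥3 measurements.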

[12] = tested on: HT-29; assay: Effect on VEGFR2 protein expression in human HT-29 cells assessed as VEGFR2 level at 0.5 nM after 48 hrs by ELISA; type: functional; procedure, shortened: as §3
[13] = tested on: HT-29; assay: Effect on VEGF protein expression in human HT-29 cells assessed as secreted VEGF level in culture media at 0.5 nM after 48 hrs by ELISA
[14] = tested on: HT-29; assay: Induction of apoptosis in human HT-29 cells assessed as viable cells at 1000 nM after 48 hrs by Annexin V-FITC staining-based flow cytometric analysis (reference value: 82 +/- 1%); type: functional; conditions: HT-29, 48 h, read-out: Activity
[15] = tested on: HT-29; assay: Induction of apoptosis in human HT-29 cells assessed as apoptotic cells at 1000 nM after 48 hrs by Annexin V-FITC staining-based flow cytometric analysis (reference value: 13 +/- 3%); type: functional
[16] = tested on: HT-29; assay: Induction of apoptosis in human HT-29 cells assessed as necrotic cells at 1000 nM after 48 hrs by Annexin V-FITC staining-based flow cytometric analysis (reference value: 2 +/- 6%); type: functional
[17] = tested on: HT-29; assay: Induction of apoptosis in human HT-29 cells assessed as viable cells at 500 nM after 48 hrs by Annexin V-FITC staining-based flow cytometric analysis (reference value: 82 +/- 1%); type: functional; conditions: HT-29, 48 h, read-out: Activity
[18] = tested on: HT-29; assay: Induction of apoptosis in human HT-29 cells assessed as apoptotic cells at 500 nM after 48 hrs by Annexin V-FITC staining-based flow cytometric analysis (reference value: 13 +/- 3%); type: functional
[19] = tested on: HT-29; assay: Induction of apoptosis in human HT-29 cells assessed as necrotic cells at 500 nM after 48 hrs by Annexin V-FITC staining-based flow cytometric analysis (reference value: 2 +/- 6%); type: functional
[20] = tested on: HT-29; assay: Induction of apoptosis in human HT-29 cells assessed as viable cells at 2000 nM after 48 hrs by Annexin V-FITC staining-based flow cytometric analysis (reference value: 82 +/- 1%); type: functional; conditions: HT-29, 48 h, read-out: Activity
[21] = tested on: HT-29; assay: Induction of apoptosis in human HT-29 cells assessed as apoptotic cells at 2000 nM after 48 hrs by Annexin V-FITC staining-based flow cytometric analysis (reference value: 13 +/- 3%); type: functional
[22] = tested on: HT-29; assay: Induction of apoptosis in human HT-29 cells assessed as necrotic cells at 2000 nM after 48 hrs by Annexin V-FITC staining-based flow cytometric analysis (reference value: 2 +/- 6%); type: functional

| Compound | IC50 [1] | IC50 [2] | IC50 [3] | IC50 [4] | Activity [8] | Activity [9] | Activity [10] | Activity [11] | Activity [12] | Activity [13] | other results |
| --- | --- | --- | --- | --- | --- | --- | --- | --- | --- | --- | --- |
| COc1cc2c(c(OC)c1OC)-c1ccc(OC)c(=O)cc1[C@@H](NC(=O)Nc1ccccc1Cl)CC2 | 0.8 nM | 1.3 nM | 1.2 nM | 0.7 nM | 25% | 46% | 30% | 51% | 38% | 34% | viability at 0.0005 µM [5]: 58%; Activity [6]: 41%; Activity [7]: 1% |
| COc1ccccc1NC(=O)N[C@H]1CCc2cc(OC)c(OC)c(OC)c2-c2ccc(OC)c(=O)cc21 | 1200 nM | 1200 nM | 1400 nM | 1200 nM | – | – | – | – | – | – | viability at 1 µM [14]: 55%; Activity [15]: 44%; Activity [16]: 1% |
| CCc1cccc(CC)c1NC(=O)N[C@H]1CCc2cc(OC)c(OC)c(OC)c2-c2ccc(OC)c(=O)cc21 | 838 nM | 185 nM | 304 nM | 801 nM | – | – | – | – | – | – | viability at 0.5 µM [17]: 67%; Activity [18]: 32%; Activity [19]: 1% |
| COc1cc2c(c(OC)c1OC)-c1ccc(OC)c(=O)cc1[C@@H](NC(=O)Nc1ccc(C)cc1Cl)CC2 | 0.71 nM | 0.9 nM | 3 nM | 3 nM | 85% | 80% | 70% | 112% | 45% | 75% | viability at 2 µM [20]: 66%; Activity [21]: 33%; Activity [22]: 1% |

From ChEMBL document CHEMBL4229380, “Arylureas derived from colchicine: Enhancement of colchicine oncogene downregulation activity” (Eur J Med Chem, 2018)
